ChEMBL document CHEMBL1126643, “Synthesis and evaluation of 2-pyridinone derivatives as HIV-1-specific reverse transcriptase inhibitors. 4. 3-[2-(Benzoxazol-2-yl)ethyl]-5-ethyl-6-methylpyridin-2(1H)-one and analogues” (J Med Chem, 1993)

How the values were obtained:
[1] = target: T1, Human immunodeficiency virus type 1 reverse transcriptase (Human immunodeficiency virus 1, UniProt Q72547); experiment: Tested for inhibition against HIV-1 RT (used (poly)rC-(oligo)dG as the template)
[2] = target: Human immunodeficiency virus type 1 reverse transcriptase (Human immunodeficiency virus 1) (UniProt Q72547); experiment: Cell culture inhibitor concentration required to inhibit the spread of HIV-1 strain III B infection in MT-4 human T-lymphoid cells; type: functional, cell-based
[3] = Half life was determined; type: ADME; conditions: 0.1 N HCl in 90% ethanol
How it was run: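 Acid hydrolysis: stock aliquot added to stirred ethanol/1 N HCl (8.9:1.0 mL) at 37 °C; aliquots withdrawn at intervals, quenched into pH 7.7 0.1 M MES buffer and analysed by HPLC.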

[4] = Percent unbound determined for whole normal human plasma; type: functional
How it was run: (§1)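 Compound from 1 mM DMSO stock added to pH 7.4 phosphate/NaCl buffer with human plasma (10-fold diluted plasma), initial compound 10 μM; triplicate aliquots centrifuged through filter tubes, filtrate analysed by HPLC.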

[5] = Plasma equilibrium dissociation constant was determined; type: functional, cell-free, Homo sapiens; how it was run: as §1
[6] = target: T1, Human immunodeficiency virus type 1 reverse transcriptase; experiment: Inhibition against HIV-1 RT (used (poly)rC-(oligo)dG as the template); not characterized

| SMILES | IC50 [1] [µM] | further results |
| --- | --- | --- |
| CCc1cc(CCc2nc3c(Cl)cccc3o2)c(S)nc1C | 0.03 |  |
| CCc1c[nH]c(=O)c(CCc2nc3ccccc3o2)c1 | 0.177 |  |
| CCc1cc(CCC(=O)Nc2c(O)cc(Cl)cc2Cl)c(O)nc1C | > 300 |  |
| CCc1cc(CCc2cc3ccccc3o2)c(O)nc1C | 0.13 |  |
| CCc1cc(CCc2nc3c(C)ccc(C)c3o2)c(=S)[nH]c1C | 0.052 |  |
| CCc1cc(/C=C\c2nc3ccccc3o2)c(=O)[nH]c1C | 3 |  |
| CCc1cc(CCc2nc3c(Cl)ccc(Cl)c3o2)c(=O)[nH]c1C | 0.014 |  |
| CCc1cc(CCc2cc3cnccc3o2)c(O)nc1C | 13.5 |  |
| CCc1cc(NCC(=O)Nc2c(O)cc(Cl)cc2Cl)c(O)nc1C | > 300 |  |
| CCc1cc(/C=C/c2nc3ccccc3o2)c(O)nc1C | 5.9 |  |
| CCc1cc(CCc2nc3c(F)cccc3o2)c(S)nc1C |  | IC95 [2]: 0.1 µM |
| CCc1cc(CCc2nc3ccc(C)cc3o2)c(=O)[nH]c1C | 0.172 |  |
| CCc1cc(CCc2nc3cccc(Cl)c3o2)c(S)nc1C |  | IC95 [2]: 0.2 µM |
| Cc1nc(O)c(CCc2nc3ccccc3o2)cc1N(C)C | 1.85 |  |
| CCc1cc(OCc2nc3ccccc3o2)c(=O)[nH]c1C | 0.191 | half-life [3]: 12 min |
| CCCc1cc(CCc2nc3ccccc3o2)c(O)nc1C | 0.083 |  |
| CCc1cc(CCc2nc3cccc(Cl)c3o2)c(=S)[nH]c1C | 0.029 |  |
| Cc1cc(CCc2nc3c(Cl)ccc(Cl)c3o2)c(=O)[nH]c1C | 0.097 |  |
| Cc1nc(O)c(CCc2nc3ccccc3o2)cc1CO | 3.4 |  |
| CCc1cc(CCc2nc3cc(F)ccc3o2)c(=O)[nH]c1C | 1.7 |  |
| CCc1cc(SCc2nc3c(Cl)ccc(Cl)c3o2)c(O)nc1C |  | IC95 [2]: 0.05 µM |
| CCc1cc(CCc2nc3cccc(Cl)c3o2)c(O)nc1C | 0.039 | Unbound [4]: 0.7%; Kd [5]: 4.16 µM; IC95 [2]: 0.1 µM |
| CCc1cc(CCc2nc3c(C)ccc(C)c3o2)c(=O)[nH]c1C | 0.028 |  |

| SMILES | IC50 [1] [µM] | further results |
| --- | --- | --- |
| CCc1cc(NCc2nc3c(Cl)ccc(Cl)c3o2)c(O)nc1C [L-697661] | 0.02 | Unbound [4]: 0.4%; IC95 [2]: 0.1 µM; half-life [3]: 17 min |
| CCc1cc(OCC(=O)Nc2ccccc2O)c(O)nc1C |  | IC50 [6]: not characterized |
| CCc1cc(CCc2nc3cccc(F)c3o2)c(S)nc1C |  | IC95 [2]: 0.2 µM |
| CCc1cc(CCc2nc3c(Cl)ccc(Cl)c3o2)c(S)nc1C | 0.03 | IC95 [2]: 0.1 µM |
| CCc1cc(CCc2ncc(-c3ccccc3)o2)c(O)nc1C | 0.385 |  |
| CCc1cc(NCc2nc3ccccc3o2)c(O)nc1C |  | IC95 [2]: 0.8 µM; half-life [3]: 35 min |
| CCc1cc(CCc2nc3c(F)ccc(F)c3o2)c(=S)[nH]c1C | 0.015 |  |
| CCc1cc(OCc2nc3c(Cl)ccc(Cl)c3o2)c(=O)[nH]c1C | 0.088 | half-life [3]: 11 min |
| CCc1cc(CCc2nc3cccc(C)c3o2)c(=O)[nH]c1C | 0.04 |  |
| CCc1cc(CCc2nc3ccccc3o2)c(O)nc1C | 0.023 | Unbound [4]: 4%; Kd [5]: 21.6 µM; IC95 [2]: 0.1 µM; half-life [3]: 218 min |
| CCc1cc(CCc2nc3c(Cl)cccc3o2)c(O)nc1C | 0.062 | Unbound [4]: 3%; Kd [5]: 17.6 µM; IC95 [2]: 0.1 µM |
| CCc1cc(SCc2nc3c(Cl)ccc(Cl)c3o2)c(=O)[nH]c1C | 0.011 | half-life [3]: 34 min |
| CCc1cc(CCc2ccccc2)c(=O)[nH]c1C | 50 |  |
| CCc1cc(CCc2nc3c(F)cccc3o2)c(=S)[nH]c1C | 0.013 |  |
| CCc1cc(CCc2ccc3ccccc3c2)c(=O)[nH]c1C | 8.4 |  |
| CCCc1cc(CCc2nc3c(Cl)ccc(Cl)c3o2)c(=O)[nH]c1C | 0.034 |  |
| COCc1cc(CCc2nc3ccccc3o2)c(=O)[nH]c1C | 2.1 |  |
| CCc1cc(CCCc2nc3ccccc3o2)c(O)nc1C | 16 |  |
| CCc1cc(CCC2=NC3CCCCC3O2)c(=O)[nH]c1C (stereo not drawn) | 0.058 |  |
| CCc1cc(CCc2ccccn2)c(O)nc1C | 260 |  |
| CCc1cc(NCC(=O)Nc2ccccc2O)c(O)nc1C |  | IC50 [6]: not characterized |
| CCc1cc(CCc2nc3c(F)ccc(F)c3o2)c(S)nc1C |  | IC95 [2]: 0.2 µM |
| CCc1cc(CCc2ccc3ccccc3n2)c(O)nc1C | 2.45 |  |

| SMILES | IC50 [1] [µM] | further results |
| --- | --- | --- |
| CCc1cc(CCc2nc3c(C)cccc3o2)c(=O)[nH]c1C | 0.033 |  |
| CCc1cc(CCC(=O)Nc2ccccc2O)c(=O)[nH]c1C | 5.4 |  |
| CCc1cc(Cc2nc3ccccc3o2)c(O)nc1C | 45 |  |
| Cc1nc(O)c(CCc2nc3ccccc3o2)cc1-c1ccccc1 | 1.1 |  |
| CCc1cc(S(=O)(=O)Cc2nc3c(Cl)ccc(Cl)c3o2)c(O)nc1C | 0.205 |  |
| CCC1=C(C)NC(N)C(CCc2nc3ccccc3o2)=C1 (stereo not drawn) | 100 |  |
| CCc1cc(CCc2nc3c(C)ccc(C)c3o2)c(O)nc1C |  | Unbound [4]: 0.2%; Kd [5]: 1.21 µM; IC95 [2]: 0.3 µM |
| CCc1cc([S+]([O-])Cc2nc3c(Cl)ccc(Cl)c3o2)c(O)nc1C (stereo not drawn) | 1.4 |  |
| Cc1[nH]c(=O)c(CCc2nc3ccccc3o2)cc1C(C)C | 0.048 |  |
| Cc1nc(O)c(CCc2nc3ccccc3o2)cc1C#N | 0.31 |  |
| Cc1cc(CCc2nc3ccccc3o2)c(O)nc1C | 0.17 |  |
| CCc1cc(CCc2nc3c(Cl)ccc(Cl)c3o2)c(O)nc1C |  | Unbound [4]: 0.1%; Kd [5]: 0.76 µM; IC95 [2]: 0.05 µM |
| CCc1cc(CCc2nc3c(F)cccc3o2)c(O)nc1C | 0.015 | Unbound [4]: 4%; Kd [5]: 24 µM; IC95 [2]: 0.05 µM |
| CCc1cc(CCc2nc3ccc(F)cc3o2)c(O)nc1C | 0.442 |  |
| CCc1cc(CNc2nc3ccccc3o2)c(O)nc1C | 1.25 | IC95 [2]: 10 µM |
| CCc1cc(CCc2nc3c(F)ccc(F)c3o2)c(O)nc1C | 0.014 | Unbound [4]: 3%; Kd [5]: 18.2 µM; IC95 [2]: 0.05 µM |
| Cc1[nH]c(=O)c(CCc2nc3ccccc3o2)cc1C(N)=O | 41.5 |  |
| CCc1cc(CCc2nc3c(C)ccc(C)c3o2)c(S)nc1C |  | IC95 [2]: 0.2 µM |
| CCc1cc(CCc2nc3c(C)cccc3o2)c(O)nc1C |  | Unbound [4]: 0.4%; Kd [5]: 2.45 µM; IC95 [2]: 0.1 µM |
| CCc1cc(CCc2nc3ccccc3o2)c(S)nc1C | 0.024 | IC95 [2]: 0.2 µM |
| CCc1cc(OCc2nc3c(Cl)ccc(Cl)c3o2)c(O)nc1C |  | IC95 [2]: 0.2 µM |
| CCc1cc(CCc2nc3cccc(F)c3o2)c(O)nc1C | 0.037 | Unbound [4]: 1.4%; Kd [5]: 8.16 µM |
| CCc1cc(CCc2nc3cccc(F)c3o2)c(=S)[nH]c1C | 0.043 |  |
